Test results: ChEMBL document CHEMBL1250517, “Synthesis and characterization of novel indole derivatives reveal improved therapeutic agents for treatment of ischemia/reperfusion (I/R) injury” (J Med Chem, 2010)

Assays:
Mus musculus [1] = assay: Antiinflammatory activity in Kunming mouse assessed as inhibition of xylene-induced ear edema at 20 mg/kg, po; type: functional
Mus musculus [2] = assay: Antiinflammatory activity in Kunming mouse assessed as inhibition of xylene-induced ear edema at 10 mg/kg, po; type: functional
Mus musculus [3] = assay: Antiinflammatory activity in Kunming mouse assessed as inhibition of xylene-induced ear edema at 5 mg/kg, po; type: functional
Rattus norvegicus [4] = assay: Antiinflammatory activity in Wistar rat assessed as inhibition of carrageenan-induced paw edema at 20 mg/kg, po administered prior to carrageenan challenge measured after 1 hrs post carrageenan challenge; type: functional
Rattus norvegicus [5] = assay: Antiinflammatory activity in Wistar rat assessed as inhibition of carrageenan-induced paw edema at 20 mg/kg, po administered prior to carrageenan challenge measured after 3 hrs post carrageenan challenge; type: functional
Rattus norvegicus [6] = assay: Antiinflammatory activity in Wistar rat assessed as inhibition of carrageenan-induced paw edema at 20 mg/kg, po administered prior to carrageenan challenge measured after 5 hrs post carrageenan challenge; type: functional
PC-12 [7] = assay: Antioxidant activity against nitric oxide scavenging activity in rat PC12 cells assessed as cell survival after 14 hrs by MTT assay; type: functional, cell-based; conditions: PC-12, 14 h
Summary of the method: (§1)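 PC12 cells (rat adrenal medulla pheochromocytoma) are exposed to free radicals. Compound is given either as preincubation before radical exposure or as incubation after exposure. Viability is read by MTT reduction.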

PC-12 [8] = assay: Antioxidant activity against H2O2 scavenging activity in rat PC12 cells assessed as cell survival after 14 hrs by MTT assay; type: functional, cell-based; conditions: PC-12, 14 h; summary of the method: as §1
PC-12 [9] = assay: Antioxidant activity against hydroxyl scavenging activity in rat PC12 cells assessed as cell survival after 14 hrs by MTT assay; type: functional, cell-based; conditions: PC-12, 14 h; summary of the method: as §1
Rattus norvegicus [10] = assay: Antiinflammatory activity against ischemia-reperfused lung tissue edema Wistar rat assessed as ratio of wet tissue weight to dry tissue weight at 20 mg/kg, ip; type: functional; conditions: route intraperitoneal
Summary of the method: (§2)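 Hind-limb ischemia/reperfusion injury model in rats, with compound at 20 mg/kg. Local injury assessed in skeletal muscle and remote injury in lung. Tissue edema is expressed as wet-to-dry tissue weight ratio. Lipid peroxidation is measured as MDA in plasma and lung, and histology uses H&E-stained sections.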

Rattus norvegicus [11] = assay: Antiinflammatory activity in ischemia-reperfused Wistar rat assessed as TNFalpha level at 20 mg/kg, ip (RVb = 123.4 +/- 8.9 pg/mL); type: functional; conditions: route intraperitoneal; summary of the method: as §2
Rattus norvegicus [12] = assay: Antiinflammatory activity in ischemia-reperfused Wistar rat assessed as plasma MDA level at 20 mg/kg, ip (RVb = 3.53 +/- 0.34 nmol/mL); type: functional; conditions: route intraperitoneal; summary of the method: as §2
Rattus norvegicus [13] = assay: Antiinflammatory activity in ischemia-reperfused Wistar rat assessed as lung MDA level at 20 mg/kg, ip measured per gram of tissue (RVb = 72.4 +/- 5.1 nmol); type: functional; conditions: route intraperitoneal; summary of the method: as §2
Rattus norvegicus [14] = assay: Antiinflammatory activity in ischemia-reperfused Wistar rat assessed as MPO level at 20 mg/kg, ip (RVb = 17.3 +/- 0.8 U/g); type: functional; conditions: route intraperitoneal; summary of the method: as §2
Rattus norvegicus [15] = assay: Antiinflammatory activity against ischemia-reperfused muscle tissue edema Wistar rat assessed as ratio of wet tissue weight to dry tissue weight at 20 mg/kg, ip; type: functional; conditions: route intraperitoneal; summary of the method: as §2

Work on `COC(=O)[C@@H]1Cc2c([nH]c3ccccc23)[C@@H](C[C@H]2OC[C@@H](N)[C@@H](C)O2)N1` yielded an inhibition in vivo at 20 mg/kg (Mus musculus [1]) of 74.3%, an inhibition in vivo at 10 mg/kg (Mus musculus [2]) of 60% and an inhibition in vivo at 5 mg/kg (Mus musculus [3]) of 35.2%. For the same compound, the inhibition in vivo at 20 mg/kg (Rattus norvegicus [4]) was 26.3%, the inhibition in vivo at 20 mg/kg (Rattus norvegicus [5]) was 61.4% and the inhibition in vivo at 20 mg/kg (Rattus norvegicus [6]) was 48.6%. The EC50 (PC-12 [7]) was 96.3 µM, the EC50 (PC-12 [8]) was 45.7 µM and the EC50 (PC-12 [9]) was 50.9 µM.

Compound `COc1ccc2[nH]c3c(c2c1)CCN[C@@H]3C[C@H]1OC[C@@H](NC(=O)Cc2ccccc2)[C@@H](C)O1` has an inhibition in vivo at 20 mg/kg (Mus musculus [1]) of 66%, an inhibition in vivo at 10 mg/kg (Mus musculus [2]) of 32.3% and an inhibition in vivo at 5 mg/kg (Mus musculus [3]) of 18.1%. The inhibition in vivo at 20 mg/kg (Rattus norvegicus [4]) was 44.7%, the inhibition in vivo at 20 mg/kg (Rattus norvegicus [5]) was 52.4% and the inhibition in vivo at 20 mg/kg (Rattus norvegicus [6]) was 34.3%. For the same compound, the EC50 (PC-12 [7]) was greater than 100 µM, the EC50 (PC-12 [8]) was 86.8 µM and the EC50 (PC-12 [9]) was 79.6 µM.

With `COC(=O)[C@@H]1Cc2c([nH]c3ccccc23)[C@H](C[C@H]2OC[C@@H](N)[C@@H](C)O2)N1` the inhibition in vivo at 20 mg/kg (Mus musculus [1]) was 45.1%, the inhibition in vivo at 20 mg/kg (Rattus norvegicus [4]) was 15.8% and the inhibition in vivo at 20 mg/kg (Rattus norvegicus [5]) was 39.7%. The inhibition in vivo at 20 mg/kg (Rattus norvegicus [6]) was 27.1%.

Compound `COc1ccc2[nH]cc(CCNC(C)=O)c2c1` [MELATONIN] has a Ratio (Rattus norvegicus [10]) of 3.55, an Activity (Rattus norvegicus [11]) of 53.6 pg/mL and an Activity (Rattus norvegicus [12]) of 1.75 nmol/mL. The Activity (Rattus norvegicus [13]) was 40.6 nmol, the Activity (Rattus norvegicus [14]) was 8.6 U/g and the Ratio (Rattus norvegicus [15]) was 3.21.

Compound `COC(=O)[C@@H]1Cc2c([nH]c3ccccc23)[C@@H](C[C@H]2OC[C@@H](NC(=O)Cc3ccccc3)[C@@H](C)O2)N1` has an inhibition in vivo at 20 mg/kg (Mus musculus [1]) of 60%, an inhibition in vivo at 10 mg/kg (Mus musculus [2]) of 30.1% and an inhibition in vivo at 5 mg/kg (Mus musculus [3]) of 16.8%. It also gave an inhibition in vivo at 20 mg/kg (Rattus norvegicus [4]) of 39.5%, an inhibition in vivo at 20 mg/kg (Rattus norvegicus [5]) of 49.2% and an inhibition in vivo at 20 mg/kg (Rattus norvegicus [6]) of 35.7%. The EC50 (PC-12 [7]) was greater than 100 µM, the EC50 (PC-12 [8]) was 91.6 µM and the EC50 (PC-12 [9]) was 88.1 µM.

`C[C@H]1O[C@@H](C[C@H]2NCCc3c2[nH]c2ccccc32)OC[C@H]1N` was tested, and the inhibition in vivo at 20 mg/kg (Mus musculus [1]) was 50.4%, the inhibition in vivo at 20 mg/kg (Rattus norvegicus [4]) was 21% and the inhibition in vivo at 20 mg/kg (Rattus norvegicus [5]) was 59.7%. The inhibition in vivo at 20 mg/kg (Rattus norvegicus [6]) was 30%.

`C[C@H]1O[C@@H](C[C@H]2NCCc3c2[nH]c2ccccc32)OC[C@H]1NC(=O)Cc1ccccc1` showed an inhibition in vivo at 20 mg/kg (Mus musculus [1]) of 44.4%, an inhibition in vivo at 20 mg/kg (Rattus norvegicus [4]) of 34.2% and an inhibition in vivo at 20 mg/kg (Rattus norvegicus [5]) of 47.6%. It also gave an inhibition in vivo at 20 mg/kg (Rattus norvegicus [6]) of 21.4%.

Compound `COc1ccc2c(c1)c(CC(=O)O)c(C)n2C(=O)c1ccc(Cl)cc1` [INDOMETHACIN] has an inhibition in vivo at 10 mg/kg (Mus musculus [2]) of 73.6%, an inhibition in vivo at 20 mg/kg (Rattus norvegicus [4]) of 47.3% and an inhibition in vivo at 20 mg/kg (Rattus norvegicus [5]) of 65.1%. The inhibition in vivo at 20 mg/kg (Rattus norvegicus [6]) was 54.3%.

Compound `COc1ccc2[nH]c3c(c2c1)CCN[C@@H]3C[C@H]1OC[C@@H](N)[C@@H](C)O1` has a Ratio (Rattus norvegicus [10]) of 3.98, an inhibition in vivo at 20 mg/kg (Mus musculus [1]) of 81.5% and an inhibition in vivo at 10 mg/kg (Mus musculus [2]) of 57.8%. For the same compound, the inhibition in vivo at 5 mg/kg (Mus musculus [3]) was 30.5%, the inhibition in vivo at 20 mg/kg (Rattus norvegicus [4]) was 31.5% and the inhibition in vivo at 20 mg/kg (Rattus norvegicus [5]) was 68.5%. The inhibition in vivo at 20 mg/kg (Rattus norvegicus [6]) was 57.1%, the EC50 (PC-12 [7]) was 88.5 µM and the EC50 (PC-12 [8]) was 32.5 µM. It also gave an EC50 (PC-12 [9]) of 25.7 µM, an Activity (Rattus norvegicus [11]) of 76.6 pg/mL and an Activity (Rattus norvegicus [12]) of 2.05 nmol/mL. The Activity (Rattus norvegicus [13]) was 49.5 nmol, the Activity (Rattus norvegicus [14]) was 10.7 U/g and the Ratio (Rattus norvegicus [15]) was 4.03.

For `C[C@H]1O[C@@H](CC=O)OC[C@H]1NC(=O)Cc1ccccc1`, the inhibition in vivo at 20 mg/kg (Mus musculus [1]) was 21.9%, the inhibition in vivo at 20 mg/kg (Rattus norvegicus [4]) was 18.4% and the inhibition in vivo at 20 mg/kg (Rattus norvegicus [5]) was 17.5%. The inhibition in vivo at 20 mg/kg (Rattus norvegicus [6]) was 12.9%.

With `COC(=O)[C@@H]1Cc2c([nH]c3ccccc23)[C@H](C[C@H]2OC[C@@H](NC(=O)Cc3ccccc3)[C@@H](C)O2)N1` the inhibition in vivo at 20 mg/kg (Mus musculus [1]) was 40.6%, the inhibition in vivo at 20 mg/kg (Rattus norvegicus [4]) was 28.9% and the inhibition in vivo at 20 mg/kg (Rattus norvegicus [5]) was 38.1%. It also gave an inhibition in vivo at 20 mg/kg (Rattus norvegicus [6]) of 20%.

Compound `COC(C[C@H]1OC[C@@H](NC(=O)Cc2ccccc2)[C@@H](C)O1)OC` has an inhibition in vivo at 20 mg/kg (Mus musculus [1]) of 38.1%, an inhibition in vivo at 20 mg/kg (Rattus norvegicus [4]) of 23.6% and an inhibition in vivo at 20 mg/kg (Rattus norvegicus [5]) of 33.3%. For the same compound, the inhibition in vivo at 20 mg/kg (Rattus norvegicus [6]) was 17.1%.
